Assay outcomes deposited in PubChem BioAssay by Johns Hopkins Ion Channel Center.
Only some compounds are listed: those with a hit (about 3.7% of all), similar ones and a draw of the others.
Kir21 block: blocks the mouse Kir2.1 inward-rectifier potassium channel | P35561 | HEK293-Kir2.1, FluxOR thallium flux fluorescence; stronger effect = lower value | B-score at 10 µM | hit rate 0.85% among 310,000 | AID 1672;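 active means fluorescence ratio B-score at or below minus 3 SD of library scores, with starting-brightness B-score within 2 SD, cut at about -4.2 in these data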;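 further: channel flux triggered by added potassium and thallium sulfate stimulus; B-score of peak minus minimum fluorescence over baseline after thallium stimulus; more negative B-score means stronger Kir2.1 block with less thallium influx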
KCNK9 inh: inhibitors of human KCNK9 two-pore domain potassium channel; HEK293 KCNK9, FluxOR thallium flux fluorescence; stronger effect = lower value; Q9NPC2; hit rate 1.2% among 310,000; B-score at 10 µM; AID 488922;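 active means ratio B-score over 3 SD below the library mean, with starting fluorescence within 5 SD of its mean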;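 further: negative B-score means less thallium flux so channel inhibition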
KCNK3 block: human KCNK3 channel inhibition, primary screen; CHO-KCNK3 thallium flux, FluxOR fluorescence; stronger effect = lower value; B-score at 10 µM; hit rate 0.84% among 340,000; AID 602410;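 active means B-score under library mean minus 4 SD, starting fluorescence ratio at most library mean plus 5 SD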;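 further: more negative B-score means stronger inhibition of thallium flux through KCNK3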
Target sequence (O14649 whole entry, looked up): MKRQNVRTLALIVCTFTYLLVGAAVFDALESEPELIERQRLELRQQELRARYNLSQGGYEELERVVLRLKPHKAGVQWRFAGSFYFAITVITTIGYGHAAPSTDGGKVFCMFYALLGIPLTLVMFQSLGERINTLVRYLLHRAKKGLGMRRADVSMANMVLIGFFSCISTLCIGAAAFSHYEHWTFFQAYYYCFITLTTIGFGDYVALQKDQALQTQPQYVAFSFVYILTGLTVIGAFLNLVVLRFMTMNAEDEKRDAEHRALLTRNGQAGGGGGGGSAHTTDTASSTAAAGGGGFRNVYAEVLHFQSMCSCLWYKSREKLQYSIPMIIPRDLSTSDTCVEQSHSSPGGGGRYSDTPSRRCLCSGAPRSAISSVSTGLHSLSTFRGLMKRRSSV
hERG protect: shields human hERG channel from block by proarrhythmic agents. CHO-hERG, FluxOR thallium flux, dofetilide IC70 present. activation (rescue from dofetilide block), less the hit threshold, % at 10 µM. AID 1511. hit rate 0.51% among 310,000. Q12809;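 active means activation above the mean of controls blocked by dofetilide plus 5 SD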;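 further: thallium influx through hERG after potassium depolarization seen as dye fluorescence rise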
KCNQ1 inh: human KCNQ1 channel inhibition | CHO-K1 KCNQ1, FluxOR thallium flux fluorescence; stronger effect = higher value | P51787 | B-score at 10 µM | hit rate 1.3% among 310,000;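 active means compounds whose thallium flux B-score, printed positive for inhibition, exceeds three library SD while starting fluorescence stays within three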;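 further: channel opened by potassium depolarization with thallium stimulus after 20 min compound exposure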
KCNQ1 act: potentiators or activators of human KCNQ1 potassium channel; P51787; CHO-K1 KCNQ1, thallium flux FluxOR fluorescence; stronger effect = higher value; B-score at 10 µM; hit rate 0.35% among 310,000; AID 2648;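 active means fluorescence ratio B-score, a plate-corrected score, at least three library SD, with initial intensity B-score within 5 SD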
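assay system = KCNQ1-transfected CHO-K1 cells | medium = assay buffer with matched DMSO | probe or stimulus = depolarizing K+/Tl+ stimulus, K2SO4 and Tl2SO4 each 12.5 mM in 5x stock | dosing = single dose | incubation = dye 90 min, compound 20 min, room temperature | detection = kinetic FluxOR fluorescence, 10 s baseline plus 110 s post-stimulus | evaluation = ratio B score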
* marks the source's active call; other numbers are inactive results.

How did CCCCCNC(=O)C(C#N)c1nc2ccccc2nc1N1CCCC1 (stereo unspecified) do in these assays?
Kir21 block: -1.96; KCNK9 inh: inactive; KCNK3 block: inactive; hERG protect: -13.4; KCNQ1 inh: 7*; KCNQ1 act: inactive

How did COc1cc2c(cc1NC(=S)Nc1cccc3ccccc13)oc1ccccc12 do in these assays?
Kir21 block: -4.07; KCNK9 inh: inactive; KCNK3 block: inactive; hERG protect: -4.6; KCNQ1 inh: inactive; KCNQ1 act: inactive

What do the screens show for `Cc1ccc(C(C)C)c(OCc2n[nH]c(=S)o2)c1`?
Kir21 block: 0.24; KCNK9 inh: inactive; KCNK3 block: inactive; hERG protect: -2.3; KCNQ1 inh: inactive; KCNQ1 act: 8*

What do the screens show for `COCCn1c(-c2ccc(OC)cc2)cnc1SCC(=O)Nc1ccc(OC)cc1OC`?
Kir21 block: -0.93; KCNK9 inh: inactive; KCNK3 block: inactive; hERG protect: -5.5; KCNQ1 inh: 6*; KCNQ1 act: inactive

Results for COc1ccccc1-c1ccc(SCc2ccc(F)cc2)nn1 ?
Kir21 block: -0.38; KCNK9 inh: inactive; KCNK3 block: inactive; hERG protect: -12.0; KCNQ1 inh: inactive; KCNQ1 act: inactive

Results for COc1ccc(/C=N/N2C(C)CCCC2C)cc1OC (stereo unspecified) ?
Kir21 block: 0.81; KCNK9 inh: inactive; KCNK3 block: inactive; hERG protect: 0.0; KCNQ1 inh: inactive; KCNQ1 act: inactive

What do the screens show for `CC(=O)Nc1cccc(NC(=O)CSc2nnc3ccc(-c4cccnc4)nn23)c1`?
Kir21 block: -0.11; KCNK9 inh: inactive; KCNK3 block: inactive; hERG protect: -8.7; KCNQ1 inh: inactive; KCNQ1 act: inactive

What do the screens show for `COc1ccc(C(=O)CCS(=O)(=O)c2ccc(C)cc2)cc1OC`?
Kir21 block: -2.18; KCNK9 inh: inactive; KCNK3 block: inactive; hERG protect: -7.5; KCNQ1 inh: inactive; KCNQ1 act: 8*

What do the screens show for `CCOC(CNCc1cc(C)c2[nH]c3ccccc3c2c1C)OCC`?
KCNK3 block: inactive

Results for CNC(=S)NNC(=O)c1cccn(Cc2ccc(Cl)cc2Cl)c1=O ?
Kir21 block: -0.16; KCNK9 inh: inactive; hERG protect: -16.2; KCNQ1 inh: 7*; KCNQ1 act: inactive

Results for CCOc1ccc(-n2ccnc2SCC(=O)N2CCCc3ccccc32)cc1 ?
Kir21 block: -6.74*; KCNK9 inh: inactive; KCNK3 block: inactive; hERG protect: -5.1; KCNQ1 inh: inactive; KCNQ1 act: inactive

How did COc1ccc(C)cc1NC(=O)Cn1c(=O)oc2ccccc21 do in these assays?
Kir21 block: 0.06; KCNK9 inh: inactive; KCNK3 block: inactive; hERG protect: -4.2; KCNQ1 inh: inactive; KCNQ1 act: inactive

Results for O=C(NC(=S)NNC(=O)c1cccs1)c1ccccc1 ?
Kir21 block: -0.3; KCNK9 inh: inactive; KCNK3 block: inactive; hERG protect: -11.5; KCNQ1 inh: 6*; KCNQ1 act: inactive

Results for O=C1OC(c2ccc3c(c2)OCO3)N(C(=O)c2ccc(Cl)c(Cl)c2)c2ccccc21 (stereo unspecified) ?
Kir21 block: -0.55; KCNK9 inh: -7.52*; KCNK3 block: inactive; hERG protect: -7.5; KCNQ1 inh: inactive; KCNQ1 act: inactive

What do the screens show for `O=C(c1cnn2c(C(F)(F)F)cc(-c3cccs3)nc12)N1CCN(C(c2ccccc2)c2ccccc2)CC1`?
Kir21 block: 0.88; KCNK9 inh: inactive; KCNK3 block: inactive; hERG protect: -12.4; KCNQ1 inh: 6*; KCNQ1 act: inactive

What do the screens show for `Cc1ccc(-n2c(SCC(=O)N(C)C3CCS(=O)(=O)C3)nc3ccccc3c2=O)c(C)c1` (stereo unspecified)?
KCNK3 block: -9.18*

What do the screens show for `CCOC(=O)c1c(-c2ccccc2)oc2ccc(O)c(CN3CCN(C)CC3)c12`?
Kir21 block: -9.27*; KCNK9 inh: inactive; KCNK3 block: inactive; hERG protect: -7.5; KCNQ1 inh: inactive; KCNQ1 act: inactive

What do the screens show for `O=C(CCC1CCCCC1)NCCN1C2=NC[C@@H](Cc3ccccc3)N2C[C@H]1Cc1ccc(O)cc1`?
Kir21 block: -4.46*; KCNK9 inh: inactive; KCNK3 block: inactive; hERG protect: -13.5; KCNQ1 inh: inactive; KCNQ1 act: inactive

Results for O=C(COc1ccc(Cl)cc1)NCCSCc1cccc(Cl)c1 ?
Kir21 block: -1.65; KCNK9 inh: inactive; KCNK3 block: inactive; hERG protect: -1.3; KCNQ1 inh: 6*; KCNQ1 act: inactive

Results for O=C(O)c1cc(Cl)c2ccccc2c1O ?
Kir21 block: 1.82; KCNK9 inh: inactive; KCNK3 block: inactive; hERG protect: -13.0; KCNQ1 inh: 6*; KCNQ1 act: inactive

What do the screens show for `CNC(=O)c1[nH]cnc1C(=O)Nc1cccc(OC)c1`?
Kir21 block: -4.47*; KCNK9 inh: inactive; KCNK3 block: inactive; hERG protect: -12.3; KCNQ1 inh: inactive; KCNQ1 act: inactive

How did O=C(Nc1ccc(F)cc1)C1CCN(S(=O)(=O)c2cccc3nonc23)CC1 do in these assays?
Kir21 block: -1.23; KCNK9 inh: inactive; KCNK3 block: inactive; hERG protect: -13.2; KCNQ1 inh: inactive; KCNQ1 act: inactive

Results for CCc1nc2ccc(C(=O)N3CCN(c4ccc([N+](=O)[O-])cc4)CC3)cc2nc1CC ?
Kir21 block: -2.22; KCNK9 inh: inactive; KCNK3 block: inactive; hERG protect: -7.8; KCNQ1 inh: inactive; KCNQ1 act: inactive

What do the screens show for `O=C1/C(=C\c2ccc(O)c(O)c2)C(c2ccccc2)=NN1c1ccccc1`?
Kir21 block: -2.6; KCNK9 inh: inactive; KCNK3 block: inactive; hERG protect: -29.4; KCNQ1 inh: 6*; KCNQ1 act: inactive

What do the screens show for `COc1ccccc1NS(=O)(=O)c1ccc(-c2cnc(C3CC3)o2)cc1`?
Kir21 block: -1.11; KCNK9 inh: inactive; KCNK3 block: inactive; hERG protect: -7.5; KCNQ1 inh: inactive; KCNQ1 act: inactive

How did O=[N+]([O-])c1cc([N+](=O)[O-])c2cccnc2c1Oc1ccccc1O do in these assays?
Kir21 block: -8.86*; KCNK9 inh: inactive; KCNK3 block: inactive; hERG protect: -39.8; KCNQ1 inh: 8*; KCNQ1 act: inactive

How did COc1cc(/C=C2\C(=O)N(c3ccc(NC(C)=O)cc3)N=C2c2ccccc2)ccc1O do in these assays?
Kir21 block: -2.45; KCNK9 inh: inactive; KCNK3 block: inactive; hERG protect: -17.4; KCNQ1 inh: inactive; KCNQ1 act: inactive
